Experimental data as given in ChEMBL document CHEMBL4049456, “Identification of 4-(Aminomethyl)-6-(trifluoromethyl)-2-(phenoxy)pyridine Derivatives as Potent, Selective, and Orally Efficacious Inhibitors of the Copper-Dependent Amine Oxidase, Lysyl Oxidase-Like 2 (LOXL2)” (J Med Chem, 2017).

Columns and labels:
[1] = target: T1, Lysyl oxidase homolog 2 (Homo sapiens, UniProt Q9Y4K0); test: Inhibition of human LOXL2 expressed in CHO cells assessed as reduction of H2O2 production from oxidative deamination of DAP preincubated for 2 hrs followed by substrate addition measured every 2 mins for 1 hr by amplex red reagent-based fluorescence assay; assay type: cell-based
T1 sequence (Q9Y4K0 whole entry): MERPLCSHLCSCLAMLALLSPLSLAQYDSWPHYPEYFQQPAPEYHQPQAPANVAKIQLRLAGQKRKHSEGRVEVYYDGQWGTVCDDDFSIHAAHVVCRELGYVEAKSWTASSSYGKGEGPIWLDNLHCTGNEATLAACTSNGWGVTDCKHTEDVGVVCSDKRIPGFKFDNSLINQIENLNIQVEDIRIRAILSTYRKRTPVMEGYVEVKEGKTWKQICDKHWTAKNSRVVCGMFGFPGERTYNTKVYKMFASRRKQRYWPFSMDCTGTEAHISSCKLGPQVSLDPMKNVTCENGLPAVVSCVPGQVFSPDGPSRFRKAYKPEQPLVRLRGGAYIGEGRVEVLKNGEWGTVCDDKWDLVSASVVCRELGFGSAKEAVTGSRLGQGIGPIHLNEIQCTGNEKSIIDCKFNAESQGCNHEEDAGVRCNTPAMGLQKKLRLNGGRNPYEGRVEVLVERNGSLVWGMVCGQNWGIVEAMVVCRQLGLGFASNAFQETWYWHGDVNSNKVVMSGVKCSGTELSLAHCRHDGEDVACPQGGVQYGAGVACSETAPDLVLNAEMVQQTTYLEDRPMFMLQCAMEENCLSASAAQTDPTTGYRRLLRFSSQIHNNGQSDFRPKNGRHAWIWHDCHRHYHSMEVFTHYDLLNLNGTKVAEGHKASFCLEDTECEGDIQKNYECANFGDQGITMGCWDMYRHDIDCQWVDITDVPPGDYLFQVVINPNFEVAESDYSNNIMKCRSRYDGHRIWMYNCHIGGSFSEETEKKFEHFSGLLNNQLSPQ

[2] = target: T2, Lysyl oxidase homolog 3 (Homo sapiens, UniProt P58215); test: Inhibition of recombinant human LOXL3 assessed as reduction of H2O2 production from oxidative deamination of DAP preincubated for 2 hrs followed by substrate addition measured every 2 mins for 1 hr by amplex red reagent-based fluorescence assay
T2 sequence (P58215 whole entry): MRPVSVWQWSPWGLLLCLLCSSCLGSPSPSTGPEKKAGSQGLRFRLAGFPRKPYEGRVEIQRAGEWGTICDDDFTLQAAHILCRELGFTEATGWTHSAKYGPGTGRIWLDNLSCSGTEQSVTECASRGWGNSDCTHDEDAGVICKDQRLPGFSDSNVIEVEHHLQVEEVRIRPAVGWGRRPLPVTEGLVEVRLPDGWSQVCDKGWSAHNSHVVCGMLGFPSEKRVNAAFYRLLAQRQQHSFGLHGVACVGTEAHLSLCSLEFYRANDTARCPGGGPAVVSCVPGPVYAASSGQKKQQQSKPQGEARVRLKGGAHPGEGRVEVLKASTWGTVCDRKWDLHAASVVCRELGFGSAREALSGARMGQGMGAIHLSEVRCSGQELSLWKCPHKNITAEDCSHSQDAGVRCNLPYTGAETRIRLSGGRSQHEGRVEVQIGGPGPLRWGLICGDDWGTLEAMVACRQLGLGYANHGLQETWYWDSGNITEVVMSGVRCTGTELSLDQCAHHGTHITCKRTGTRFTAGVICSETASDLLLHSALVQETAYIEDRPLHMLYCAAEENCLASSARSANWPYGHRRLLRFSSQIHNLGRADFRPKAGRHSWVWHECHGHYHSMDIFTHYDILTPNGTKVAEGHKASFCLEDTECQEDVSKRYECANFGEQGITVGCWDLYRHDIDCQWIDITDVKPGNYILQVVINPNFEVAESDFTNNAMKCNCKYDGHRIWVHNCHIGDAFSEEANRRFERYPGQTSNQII
Summary of the method: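 Purified recombinant human LOXL3 was preincubated with compound for 2 h, then H2O2 produced from DAP deamination was measured.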

[3] = target: T3, MAO-A (Homo sapiens, UniProt P21397); test: Inhibition of recombinant human MAO-A assessed as reduction of H2O2 production from oxidative deamination of tyramine at 10 uM preincubated for 2 hrs followed by substrate addition; settings: probe tyramine
T3 sequence (P21397 whole entry): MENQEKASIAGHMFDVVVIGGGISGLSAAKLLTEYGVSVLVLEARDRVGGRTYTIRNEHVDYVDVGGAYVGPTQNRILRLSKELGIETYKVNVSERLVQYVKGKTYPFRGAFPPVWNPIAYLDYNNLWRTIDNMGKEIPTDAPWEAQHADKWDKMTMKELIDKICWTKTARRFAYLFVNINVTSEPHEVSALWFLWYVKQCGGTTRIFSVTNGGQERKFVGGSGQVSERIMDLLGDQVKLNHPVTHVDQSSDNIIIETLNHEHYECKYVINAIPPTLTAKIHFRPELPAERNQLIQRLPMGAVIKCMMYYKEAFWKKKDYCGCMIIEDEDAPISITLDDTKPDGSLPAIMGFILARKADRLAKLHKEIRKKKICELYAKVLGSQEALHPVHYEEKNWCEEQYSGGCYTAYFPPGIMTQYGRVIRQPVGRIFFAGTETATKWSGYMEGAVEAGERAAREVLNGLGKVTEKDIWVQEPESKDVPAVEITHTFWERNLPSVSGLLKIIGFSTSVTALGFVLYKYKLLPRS
Summary of the method: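 Purified recombinant human MAO-A (tyramine substrate) or MAO-B (benzylamine substrate) was preincubated with compound for 2 h. Percent inhibition was calculated against vehicle and enzyme-free controls.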

[4] = target: T4, Lysyl oxidase homolog 2 (Homo sapiens) (UniProt Q9Y4K0); test: Irreversible inhibition of human LOXL2 assessed as reduction of H2O2 production from oxidative deamination of DAP at 1000 times IC50 preincubated for 2 hrs followed by compound washout and subsequent incubation for 2 hrs prior to substrate addition measured every 2 mins for 40 mins by amplex red reagent-based fluorescence assay relative to control
T4 sequence (whole entry): T1 sequence (Q9Y4K0 whole entry)
Summary of the method: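 Wells were washed repeatedly with PBS and equilibrated for 2 h. Recovered activity was then compared with nonwashed controls.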

[5] = target: T4, Lysyl oxidase homolog 2 (Homo sapiens); test: Irreversible inhibition of human LOXL2 assessed as catalytic activity preincubated for 2 hrs followed by substrate addition measured every 2 mins for 1 hr by amplex red reagent-based fluorescence assay relative to control; parameters: concentration or dose not given beside the values

SMILES: Cl.NCc1cc(Oc2cccc(C(=O)N3C[C@@H](O)[C@H](F)C3)c2)nc(C(F)(F)F)c1 (racemic)
- IC50 [1]: 0.078 µM
- IC50 [2]: 1.38 µM
- inhibition at 2 h, 10 µM [3]: < 10%
- inhibition [4]: 77%
- inhibition [5]: 97%
